What was measured:
SW-620 = assay: Growth inhibition of human SW620 cells after 72 hrs by MTT assay; format: functional, cell-based; details: SW-620, 72 h
Procedure, shortened: (§1)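 Cells were seeded on day 0 at 1 × 10⁴–3 × 10⁴ cells/mL according to doubling time. Compound was added in 10-fold dilutions (10⁻⁸–10⁻⁴ M) from DMSO stocks (final DMSO ≤0.25%, solvent control run) and incubated 72 h. Percentage of growth was calculated, four parallel samples in three experiments. IC50 was derived by linear regression between the concentrations bracketing PG 50; if none fell below, the result was reported as >highest concentration.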

HeLa [1] = assay: Growth inhibition of human HeLa cells after 72 hrs by MTT assay; format: functional, cell-based; procedure, shortened: as §1
MIA PaCa-2 = assay: Growth inhibition of human MIAPaCa2 cells after 72 hrs by MTT assay; format: functional, cell-based; details: MIA PaCa-2, 72 h; procedure, shortened: as §1
NCI-H460 = assay: Growth inhibition of human H460 cells after 72 hrs by MTT assay; format: functional, cell-based; details: NCI-H460, 72 h; procedure, shortened: as §1
MCF7 = assay: Growth inhibition of human MCF7 cells after 72 hrs by MTT assay; format: functional, cell-based; details: MCF7, 72 h
Procedure, shortened: as §1, with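 “time.” for “time. Compound was added in 10-fold dilutions (10⁻⁸–10⁻⁴ M) from DMSO stocks (final DMSO ≤0.25%, solvent control run) and incubated 72 h.”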

HeLa [2] = assay: Cell cycle arrest in human HeLa cells assessed as accumulation at S phase at 20 uM after 72 hrs by flow cytometry; format: functional
Procedure, shortened: (§2)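 Seeded 2 × 10⁵ cells per well; compound added after 24 h. At 24, 48 and 72 h post-treatment, attached cells were trypsinized and pooled with floating cells. Cells were PBS-washed, fixed in 70% ethanol, then stained with propidium iodide plus RNase A. DNA histograms came from 20 000 events per sample and gave the phase percentages. At least two experiments were run in triplicate, with Student t-test (p < 0.05).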

HeLa [3] = assay: Cell cycle arrest in human HeLa cells assessed as accumulation at subG1 phase at 20 uM after 72 hrs by flow cytometry; format: functional; procedure, shortened: as §2
HeLa [4] = assay: Cell cycle arrest in human HeLa cells assessed as accumulation at subG1 phase at 20 uM after 24 hrs by flow cytometry; format: functional; procedure, shortened: as §2
HeLa [5] = assay: Cell cycle arrest in human HeLa cells assessed as accumulation at G2/M phase at 20 uM after 48 hrs by flow cytometry; format: functional; procedure, shortened: as §2
HeLa [6] = assay: Cell cycle arrest in human HeLa cells assessed as accumulation at S phase at 20 uM after 48 hrs by flow cytometry; format: functional; procedure, shortened: as §2
HaCaT = assay: Growth inhibition of human HaCaT cells after 72 hrs by MTT assay; format: cell-based; procedure, shortened: as §1
HeLa [7] = assay: Cell cycle arrest in human HeLa cells assessed as accumulation at subG1 phase at 20 uM after 48 hrs by flow cytometry; format: functional; procedure, shortened: as §2
HeLa [8] = assay: Cell cycle arrest in human HeLa cells assessed as accumulation at G0/G1 phase at 20 uM after 72 hrs by flow cytometry; format: functional; procedure, shortened: as §2
HeLa [9] = assay: Cell cycle arrest in human HeLa cells assessed as accumulation at G0/G1 phase at 20 uM after 24 hrs by flow cytometry; format: functional; procedure, shortened: as §2
HeLa [10] = assay: Cell cycle arrest in human HeLa cells assessed as accumulation at G0/G1 phase at 20 uM after 48 hrs by flow cytometry; format: functional; procedure, shortened: as §2
HeLa [11] = assay: Cell cycle arrest in human HeLa cells assessed as accumulation at S phase at 20 uM after 24 hrs by flow cytometry; format: functional; procedure, shortened: as §2
HeLa [12] = assay: Cell cycle arrest in human HeLa cells assessed as accumulation at G2/M phase at 20 uM after 72 hrs by flow cytometry; format: functional; procedure, shortened: as §2
HeLa [13] = assay: Cell cycle arrest in human HeLa cells assessed as accumulation at G2/M phase at 20 uM after 24 hrs by flow cytometry; format: functional; procedure, shortened: as §2

Row | SMILES | IC50 (SW-620) [µM] | IC50 (HeLa [1]) [µM] | IC50 (MIA PaCa-2) [µM] | IC50 (NCI-H460) [µM] | IC50 (MCF7) [µM] | Activity (HeLa [2]) [%] | Activity (HeLa [3]) [%] | Activity (HeLa [4]) [%] | Activity (HeLa [5]) [%] | Activity (HeLa [6]) [%] | IC50 (HaCaT) [µM] | Activity (HeLa [7]) [%] | Activity (HeLa [8]) [%] | Activity (HeLa [9]) [%] | Activity (HeLa [10]) [%] | Activity (HeLa [11]) [%] | Activity (HeLa [12]) [%] | Activity (HeLa [13]) [%]
1 | Cc1ccc(S(=O)(=O)Nc2cc[nH]c(=O)n2)cc1 | > 100 | > 100 | > 100 | > 100 | 27 | – | – | – | – | – | – | – | – | – | – | – | – | –
2 | CC(C)(C)OC(=O)NCCNCC(=O)Nc1c[nH]c(=O)[nH]c1=O | 50 | 50 | 50 | > 100 | > 100 | – | – | – | – | – | – | – | – | – | – | – | – | –
3 | NCC(=O)Nc1c[nH]c(=O)[nH]c1=O | > 100 | > 100 | > 100 | > 100 | > 100 | – | – | – | – | – | – | – | – | – | – | – | – | –
4 | Cn1ccc(N)nc1=O | > 100 | 12 | > 100 | > 100 | > 100 | – | – | – | – | – | – | – | – | – | – | – | – | –
5 | O=c1[nH]c(=O)n(COC(CO)CO)cc1I [IODACYCLUR] | > 100 | 30 | > 100 | > 100 | > 100 | – | – | – | – | – | – | – | – | – | – | – | – | –
6 | Cc1cc(=O)[nH]c(=O)n1COC(CO)CO | > 100 | > 100 | > 100 | > 100 | > 100 | – | – | – | – | – | – | – | – | – | – | – | – | –
7 | Nc1cn(COC(CO)CO)c(=O)[nH]c1=O | > 100 | > 100 | > 100 | > 100 | > 100 | – | – | – | – | – | – | – | – | – | – | – | – | –
8 | O=C(CCl)Nc1c[nH]c(=O)[nH]c1=O | 12 | 4 | 17 | 14 | 15 | 48 | 25 | 12 | 7 | 45 | > 100 | 14 | 50 | 50 | 48 | 43 | 8 | 6
9 | N[C@H](CSCC(=O)Nc1c[nH]c(=O)[nH]c1=O)C(=O)O | 70 | 86 | 80 | > 100 | > 100 | – | – | – | – | – | – | – | – | – | – | – | – | –

Source: ChEMBL document CHEMBL1138552, “Synthesis of modified pyrimidine bases and positive impact of chemically reactive substituents on their in vitro antiproliferative activity” (Eur J Med Chem, 2009)
